Measurements as given in ChEMBL document CHEMBL1149554, “Dual bioactivity of resveratrol fatty alcohols: differentiation of neural stem cells and modulation of neuroinflammation” (2007).

How the values were obtained:
Neuron [1] = experiment: Neuronal differentiation activity assessed as increase in number of neurons at 0.1 uM in relative to control; type: functional, Homo sapiens
Procedure, shortened: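 Neurospheres (undifferentiated aggregates containing 5–10% neural stem cells, raised with EGF and bFGF) were treated with compound and scored for differentiation into neurons. The % of neurons was compared with ethanol vehicle control, or divided by the % of neurons obtained with retinoic acid treatment. Neuron morphology was also rated qualitatively. Each compound was tested in at least three independent experiments.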

[2] = Inhibition of LPS-stimulated nitric oxide production in mouse MMGT12 cells after 48 hrs; type: functional; parameters: scale not given: the % may be the effect or the level left
Procedure, shortened: (§1)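 Mouse MMGT-12 microglial cells stimulated with LPS in the presence or absence of test compound at several concentrations. Supernatants were collected, and accumulated NO was measured at 48 h by the Griess method and secreted TNF-α at 24 h by ELISA. Data are expressed as % of the LPS-only control, as mean ± SEM of three independent experiments.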

[3] = Inhibition of LPS-stimulated TNFalpha production in mouse MMGT12 cells after 24 hrs by ELISA; type: functional; parameters: scale not given: the % may be the effect or the level left; procedure, shortened: as §1
Neuron [4] = experiment: Neuronal differentiation activity assessed as increase in number of neurons at 0.1 uM in relative to 5 uM retinoic acid

| SMILES | Activity (Neuron [1]) | Activity [2] | Activity [3] | Activity (Neuron [4]) |
| --- | --- | --- | --- | --- |
| CC1=C(/C=C/C(C)=C/C=C/C(C)=C/C(=O)O)C(C)(C)CCC1 [TRETINOIN] | 203% | – | – | – |
| OCCCCCCCCCCCCc1c(O)cc(/C=C/c2ccc(O)cc2)cc1O | 263% | 50% | 30% | – |
| OCCCCCCCCCCc1c(O)cc(/C=C/c2ccc(O)cc2)cc1O | 108% | – | – | 0.53 |
| COc1ccc(/C=C/c2cc(OC)c(CCCCCCCCCCO)c(OC)c2)cc1 | 147% | – | – | – |
| COc1ccc(/C=C/c2cc(OC)c(CCCCCCCCCCCCO)c(OC)c2)cc1 | 188% | – | – | – |
| COc1ccc(/C=C/c2cc(OC)c(CCCCCCCCCCCCCCCCO)c(OC)c2)cc1 | 107% | – | – | 0.53 |
| OCCCCCCCCCCCCCCc1c(O)cc(/C=C/c2ccc(O)cc2)cc1O | 160% | – | – | – |
| COc1ccc(/C=C/c2cc(OC)c(CCCCCCCCCCCCCCO)c(OC)c2)cc1 | 135% | – | – | – |
| Oc1ccc(/C=C/c2cc(O)cc(O)c2)cc1 [RESVERATROL] | 105% | – | – | 0.52 |
| CCCCCCCCCCCCc1c(O)cc(/C=C/c2ccc(O)cc2)cc1O | 106% | – | – | 0.52 |
